Results from ChEMBL document CHEMBL4138228, “Substituted carbamothioic amine-1-carbothioic thioanhydrides as novel trichomonicidal fungicides: Design, synthesis, and biology” (Eur J Med Chem, 2018).
Values after ≈ are worked out from the molar mass of the structure shown. Active and inactive are the calls of the source. The calls are words filed in the database; no cut-off is given here.

How the values were obtained:
[1] = test system: Trichomonas vaginalis; assay: Inhibition of free sulfhydryl group in Trichomonas vaginalis at MIC after 24 hrs by mBBr dye-based fluorescence microscopic method
How it was run: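 Cells were pelleted (700 xg, 10 min, 4°C) and washed in PBS. They were then labelled in the dark with a fluorometric thiol detector prediluted 100x. Imaging used epifluorescence microscopy through a UV-1A filter, with the same exposure for all samples, and was assessed qualitatively.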

[2] = test system: Sporothrix schenckii; assay: Antifungal activity against Sporothrix schenckii after 48 hrs by broth microdilution method; assay type: functional
How it was run: (§1)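 Broth microdilution per NCCLS guidelines in MOPS-buffered RPMI 1640; starting inoculum 1-5 x 10^3 CFU/mL; plates incubated at 35 °C; MIC recorded after 48 h; fluconazole as reference; experiments repeated three times.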

[3] = test system: Plasmodium falciparum; assay: Antimalarial activity against chloroquine-sensitive Plasmodium falciparum 3D7 infecetd in RBC after 72 hrs by SYBR Green dye-based fluorescence assay; assay type: functional, organism-based; details: 3D7, Erythrocyte
[4] = test system: Trichomonas vaginalis; assay: Selectivity ratio of MIC for metronidazole-resistant Trichomonas vaginalis CDC085 ATCC 50143 to MIC for metronidazole-susceptible Trichomonas vaginalis; assay type: functional
[5] = test system: HeLa; assay: Cytotoxicity against human HeLa cells after 24 hrs by MTT assay; assay type: cell-based
[6] = test system: Trichophyton mentagrophytes; assay: Antifungal activity against Trichophyton mentagrophytes after 48 hrs by broth microdilution method; assay type: functional; how it was run: as §1
[7] = test system: Trichomonas vaginalis; assay: Antitrichomonas activity against metronidazole-resistant Trichomonas vaginalis CDC085 ATCC 50143 assessed as decrease in cell viability after 48 hrs by trypan blue exclusion method; assay type: functional; details: CDC085 ATCC 50143, 48 h
[8] = test system: Rattus norvegicus; assay: Clearance in Sprague-Dawley rat at 50 mg/kg, po measured up to 24 hrs by LC-MS/MS analysis; assay type: ADME, organism-based; details: in vivo
How it was run: (§2)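 Male rats fasted 12-16 h before dosing (n = 4 per time point). Each received a single 50 mg/kg oral dose as a 12.5 mg/mL suspension in 1% w/v gum acacia in water, given by feeding needle. Serum was sampled up to 24 h, cleaned up by protein precipitation and assayed by LC-MS/MS (MRM, phenacetin internal standard, linear 1-200 ng/mL). Parameters were derived by non-compartmental analysis.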

[9] = test system: Candida albicans; assay: Antifungal activity against Candida albicans MTCC 183 after 48 hrs by broth microdilution method; assay type: functional; details: MTCC 183, 48 h; how it was run: as §1
[10] = test system: Trichomonas vaginalis; assay: Antitrichomonas activity against metronidazole-susceptible Trichomonas vaginalis infected in mouse assessed as growth of abscess at 50 to 100 mg/kg, po administered for […] post last dose (reference value: 96.55 mm'2); assay type: functional
[11] = test system: Candida albicans; assay: Antifungal activity against Candida albicans ATCC 14053 after 48 hrs by broth microdilution method; assay type: functional; details: ATCC 14053, 48 h; how it was run: as §1
[12] = test system: Cryptococcus neoformans; assay: Antifungal activity against Cryptococcus neoformans after 48 hrs by broth microdilution method; assay type: functional; how it was run: as §1
[13] = test system: Candida albicans; assay: Antifungal activity against Candida albicans patient isolate after 48 hrs by broth microdilution method; assay type: functional; how it was run: as §1
[14] = Elimination half life in Sprague-Dawley rat at 50 mg/kg, po measured up to 24 hrs by LC-MS/MS analysis; assay type: ADME, organism-based; details: in vivo, read-out: beta t1/2 (converted); how it was run: as §2
[15] = test system: Nakaseomyces glabratus; assay: Antifungal activity against Candida glabrata ATCC 2001 after 48 hrs by broth microdilution method; assay type: functional; details: ATCC 2001, 48 h; how it was run: as §1
[16] = Selectivity index, ratio of IC50 for human HeLa cells to MIC for metronidazole-susceptible Trichomonas vaginalis; assay type: toxicity; details: read-out: Selectivity Index
[17] = test system: Candida albicans; assay: Antifungal activity against Candida albicans ATCC 66027 after 48 hrs by broth microdilution method; assay type: functional; details: ATCC 66027, 48 h; how it was run: as §1
[18] = test system: Candida albicans; assay: Antifungal activity against Candida albicans ATCC 10231 after 48 hrs by broth microdilution method; assay type: functional; details: ATCC 10231, 48 h; how it was run: as §1
[19] = test system: Trichomonas vaginalis; assay: Antitrichomonas activity against metronidazole-susceptible Trichomonas vaginalis assessed as decrease in cell viability after 48 hrs by trypan blue exclusion method; assay type: functional
[20] = test system: Plasmodium falciparum; assay: Antimalarial activity against chloroquine-resistant Plasmodium falciparum K1 infecetd in RBC after 72 hrs by SYBR Green dye-based fluorescence assay; assay type: functional, organism-based; details: K1, Erythrocyte
[21] = test system: Rattus norvegicus; assay: AUClast in Sprague-Dawley rat at 50 mg/kg, po measured up to 24 hrs by LC-MS/MS analysis; assay type: ADME, organism-based; design: time < 24 hr, dose 50 mg/kg, route oral; details: in vivo; how it was run: as §2
[22] = test system: Rattus norvegicus; assay: Volume of distribution at steady state in Sprague-Dawley rat at 50 mg/kg, po measured up to 24 hrs by LC-MS/MS analysis; assay type: ADME, organism-based; details: in vivo; how it was run: as §2
[23] = test system: Trichomonas vaginalis; assay: Antitrichomonas activity against metronidazole-susceptible Trichomonas vaginalis infected in mouse assessed as growth of abscess at 50 mg/kg, po administered for 7 days measured on day 7 post last dose (reference value: 96.5 mm'2); assay type: functional
[24] = test system: Trichomonas vaginalis; assay: Antitrichomonas activity against metronidazole-susceptible Trichomonas vaginalis infected in mouse assessed as growth of abscess at 100 mg/kg, po administered for 7 days measured on day 7 post last dose (reference value: 96.5 mm'2); assay type: functional
[25] = test system: Trichomonas vaginalis; assay: Potency index, ratio of metronidazole MIC to test compound MIC for metronidazole-resistant Trichomonas vaginalis CDC085 ATCC 50143; assay type: functional
[26] = test system: Candida parapsilosis; assay: Antifungal activity against Candida parapsilosis ATCC 22019 after 48 hrs by broth microdilution method; assay type: functional; details: Lodderomyces parapsilosis, ATCC 22019, 48 h; how it was run: as §1
[27] = Cmax in Sprague-Dawley rat at 50 mg/kg, po measured up to 24 hrs by LC-MS/MS analysis; assay type: ADME, organism-based; design: dose 50 mg/kg, route oral; details: in vivo; how it was run: as §2
[28] = Selectivity index, ratio of IC50 for human HeLa cells to MIC for metronidazole-resistant Trichomonas vaginalis CDC085 ATCC 50143; assay type: toxicity; details: read-out: Selectivity Index
[29] = Tmax in Sprague-Dawley rat at 50 mg/kg, po measured up to 24 hrs by LC-MS/MS analysis; assay type: ADME, organism-based; details: in vivo; how it was run: as §2
[30] = test system: Trichomonas vaginalis; assay: Potency index, ratio of metronidazole MIC to test compound MIC for metronidazole-susceptible Trichomonas vaginalis; assay type: functional

With `CN(C)C(=S)SC(=S)N1CCN(c2ncccn2)CC1` the inhibition [1] was “Active”, the MIC [2] was 153 µM (≈ 50.1 µg/mL) and the IC50 [3] was 0.76 µM. For the same compound, the selectivity ratio [4] was 8, the IC50 [5] was > 5000 µM and the MIC [6] was 153 µM (≈ 50.1 µg/mL). The MIC [7] was 38.2 µM (≈ 12.5 µg/mL), the CL [8] was 81.7 mL/min/kg and the MIC [9] was 76.5 µM (≈ 25 µg/mL). For the same compound, the Activity [10] was 1 - 2.5 mm2, the MIC [11] was 153 µM (≈ 50.1 µg/mL) and the MIC [12] was 153 µM (≈ 50.1 µg/mL). For the same compound, the MIC [13] was 153 µM (≈ 50.1 µg/mL), the half-life [14] was 2.6 h and the MIC [15] was 153 µM (≈ 50.1 µg/mL). It also gave a selectivity ratio [16] of 1050, an MIC [17] of 38.2 µM (≈ 12.5 µg/mL) and an MIC [18] of 153 µM (≈ 50.1 µg/mL). It also gave an MIC [19] of 4.77 µM (≈ 1.56 µg/mL), an IC50 [20] of 1.85 µM and an AUClast [21] of 140.5 ng·h/mL. For the same compound, the Vdss [22] was 12.6 L/kg, the Activity [23] was 1.57 mm2 and the Activity [24] was 0.79 mm2. The Ratio [25] was 9.5, the MIC [26] was 153 µM (≈ 50.1 µg/mL) and the Cmax [27] was 47.1 ng/mL. For the same compound, the selectivity ratio [28] was 131, the Tmax [29] was 2 h and the Ratio [30] was 3.8.
Work on `CN(C)C(=S)SC(=S)N1CCN(C(=O)OC(C)(C)C)CC1` yielded an MIC [2] of 143 µM (≈ 49.9 µg/mL), an IC50 [3] of 0.78 µM and an IC50 [5] of 1310 µM. The MIC [6] was 143 µM (≈ 49.9 µg/mL), the MIC [7] was 71.4 µM (≈ 25 µg/mL) and the MIC [9] was 143 µM (≈ 49.9 µg/mL). It also gave an MIC [11] of 143 µM (≈ 49.9 µg/mL), an MIC [12] of 143 µM (≈ 49.9 µg/mL) and an MIC [13] of 143 µM (≈ 49.9 µg/mL). For the same compound, the MIC [15] was 143 µM (≈ 49.9 µg/mL), the selectivity ratio [16] was 73 and the MIC [17] was 71.4 µM (≈ 25 µg/mL). For the same compound, the MIC [18] was 143 µM (≈ 49.9 µg/mL), the MIC [19] was 17.9 µM (≈ 6.24 µg/mL) and the IC50 [20] was 1.74 µM. The Ratio [25] was 1.3 - 9.5, the MIC [26] was 143 µM (≈ 49.9 µg/mL) and the selectivity ratio [28] was 18. For the same compound, the Ratio [30] was 1 - 3.8.
For `Cc1ncc([N+](=O)[O-])n1CCO` [METRONIDAZOLE], the IC50 [5] was > 5000 µM, the MIC [7] was 365 µM (≈ 62.6 µg/mL) and the selectivity ratio [16] was > 277. The MIC [19] was 18.2 µM (≈ 3.12 µg/mL), the Activity [23] was 2.35 mm2 and the selectivity ratio [28] was > 13.
With `CN(C)C(=S)SC(=S)N1CCN(C(=S)Nc2ccccc2)CC1` the MIC [2] was 130 µM (≈ 50 µg/mL), the IC50 [3] was 0.72 µM and the IC50 [5] was > 5000 µM. The MIC [6] was 130 µM (≈ 50 µg/mL), the MIC [7] was 32.5 µM (≈ 12.5 µg/mL) and the MIC [9] was > 130 µM. For the same compound, the MIC [11] was > 130 µM, the MIC [12] was > 130 µM and the MIC [13] was > 130 µM. For the same compound, the MIC [15] was > 130 µM, the selectivity ratio [16] was > 617 and the MIC [17] was > 130 µM. The MIC [18] was > 130 µM, the MIC [19] was 8.1 µM (≈ 3.12 µg/mL) and the IC50 [20] was 1.66 µM. The Ratio [25] was 11.4, the MIC [26] was > 130 µM and the selectivity ratio [28] was > 154. For the same compound, the Ratio [30] was 2.2.
